Reference: ChEMBL document CHEMBL4622853, “Design and synthesis of novel pyrrolo[2,3-b]pyridine derivatives targeting V600EBRAF” (Bioorg Med Chem, 2020)

Legend:
[1] = system: Serine/threonine-protein kinase B-raf (Homo sapiens), P15056 [V600E]; test: Inhibition of human BRAF V600E mutant at 10 uM by ELISA
[2] = target: Serine/threonine-protein kinase B-raf (Homo sapiens, UniProt P15056); test: Inhibition of human wild type BRAF at 10 uM by ELISA
Summary of the method: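 Wild-type BRAF kinase inhibition run in the same manner as the V600E-B-RAF ELISA, reported as percent inhibition at 10 µM.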

[3] = target: Serine/threonine-protein kinase B-raf (Homo sapiens, UniProt P15056, V600E); test: Inhibition of human BRAF V600E mutant by ELISA
Serine/threonine-protein kinase B-raf (Homo sapiens, UniProt P15056, V600E), sequence (P15056 2-766 V600E limits assumed): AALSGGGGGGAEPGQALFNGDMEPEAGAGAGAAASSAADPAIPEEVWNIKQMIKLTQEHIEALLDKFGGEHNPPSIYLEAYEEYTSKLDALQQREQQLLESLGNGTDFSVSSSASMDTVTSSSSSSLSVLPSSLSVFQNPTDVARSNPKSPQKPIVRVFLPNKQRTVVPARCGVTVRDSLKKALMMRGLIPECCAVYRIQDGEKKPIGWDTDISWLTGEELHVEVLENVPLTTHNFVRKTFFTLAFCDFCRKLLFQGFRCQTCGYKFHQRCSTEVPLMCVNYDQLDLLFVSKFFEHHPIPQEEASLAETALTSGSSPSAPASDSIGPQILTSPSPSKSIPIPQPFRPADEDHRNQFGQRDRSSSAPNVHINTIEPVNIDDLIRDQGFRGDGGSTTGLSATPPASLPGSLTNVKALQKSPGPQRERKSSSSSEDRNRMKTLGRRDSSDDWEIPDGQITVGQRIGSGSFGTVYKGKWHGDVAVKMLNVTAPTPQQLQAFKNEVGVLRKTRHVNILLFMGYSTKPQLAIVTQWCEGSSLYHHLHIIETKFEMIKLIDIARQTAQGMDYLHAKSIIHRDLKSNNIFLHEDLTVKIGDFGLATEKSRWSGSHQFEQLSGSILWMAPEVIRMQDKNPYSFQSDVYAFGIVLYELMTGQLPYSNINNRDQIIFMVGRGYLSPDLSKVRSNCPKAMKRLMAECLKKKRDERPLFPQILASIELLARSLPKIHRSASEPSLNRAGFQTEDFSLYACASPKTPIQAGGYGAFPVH

HL-60(TB) [4] = test: Cytotoxicity against human HL-60(TB) cells assessed as reduction in cell viability after 48 hrs by SRB assay; type: functional, cell-based; conditions: HL-60, 48 h
Summary of the method: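 Tested within the NCI sixty human cancer cell line panel. IC50 is the concentration that reduces cellular growth to 50% of untreated cells after treatment.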

K562 [5] = test: Cytotoxicity against human K562 cells assessed as reduction in cell viability after 48 hrs by SRB assay; type: functional, cell-based; conditions: K562, 48 h
Summary of the method: (§1)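 Cell lines from the NCI sixty human cancer cell line panel. IC50 taken as the concentration that reduces cellular growth to 50% of untreated cells.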

NCI-H460 = test: Cytotoxicity against human NCI-H460 cells assessed as reduction in cell viability after 48 hrs by SRB assay; type: functional, cell-based; conditions: NCI-H460, 48 h; summary of the method: as §1
NCI-H522 = test: Cytotoxicity against human NCI-H522 cells assessed as reduction in cell viability after 48 hrs by SRB assay; type: functional, cell-based; conditions: NCI-H522, 48 h; summary of the method: as §1
HCT-116 = test: Cytotoxicity against human HCT116 cells assessed as reduction in cell viability after 48 hrs by SRB assay; type: functional, cell-based; conditions: HCT-116, 48 h; summary of the method: as §1
M14 [6] = test: Cytotoxicity against human M14 cells assessed as reduction in cell viability after 48 hrs by SRB assay; type: functional, cell-based; conditions: M14, 48 h; summary of the method: as §1
SK-MEL-2 [7] = test: Cytotoxicity against human SK-MEL-2 cells assessed as reduction in cell viability after 48 hrs by SRB assay; type: functional, cell-based; conditions: SK-MEL-2, 48 h; summary of the method: as §1
LOX IMVI = test: Cytotoxicity against human LOXIMVI cells assessed as reduction in cell viability after 48 hrs by SRB assay; type: functional, cell-based; summary of the method: as §1
Malme-3M = test: Cytotoxicity against human MALME-3M cells assessed as reduction in cell viability after 48 hrs by SRB assay; type: functional, cell-based; summary of the method: as §1
IGROV-1 [8] = test: Cytotoxicity against human IGROV1 cells assessed as reduction in cell viability after 48 hrs by SRB assay; type: functional, cell-based; conditions: IGROV-1, 48 h; summary of the method: as §1
SK-OV-3 [9] = test: Cytotoxicity against human SKOV3 cells assessed as reduction in cell viability after 48 hrs by SRB assay; type: functional, cell-based; conditions: SK-OV-3, 48 h; summary of the method: as §1
ACHN [10] = test: Cytotoxicity against human ACHN cells assessed as reduction in cell viability after 48 hrs by SRB assay; type: functional, cell-based; summary of the method: as §1
CAKI-1 [11] = test: Cytotoxicity against human Caki1 cells assessed as reduction in cell viability after 48 hrs by SRB assay; type: functional, cell-based; conditions: CAKI-1, 48 h; summary of the method: as §1
A498 = test: Cytotoxicity against human A498 cells assessed as reduction in cell viability after 48 hrs by SRB assay; type: functional, cell-based; conditions: A498, 48 h; summary of the method: as §1
DU-145 = test: Cytotoxicity against human DU145 cells assessed as reduction in cell viability after 48 hrs by SRB assay; type: functional, cell-based; conditions: DU-145, 48 h; summary of the method: as §1
MDA-MB-231 = test: Cytotoxicity against human MDA-MB-231 cells assessed as reduction in cell viability after 48 hrs by SRB assay; type: functional, cell-based; conditions: MDA-MB-231, 48 h; summary of the method: as §1
Hs-578T = test: Cytotoxicity against human Hs 578T cells assessed as reduction in cell viability after 48 hrs by SRB assay; type: functional, cell-based; summary of the method: as §1
K562 [12] = test: Cytotoxicity against human K562 cells assessed as reduction in cell viability at 10 uM after 48 hrs by SRB assay relative to control; type: functional; conditions: K562, 48 h
M14 [13] = test: Cytotoxicity against human M14 cells assessed as reduction in cell viability at 10 uM after 48 hrs by SRB assay relative to control; type: functional; conditions: M14, 48 h
SK-MEL-2 [14] = test: Cytotoxicity against human SK-MEL-2 cells assessed as reduction in cell viability at 10 uM after 48 hrs by SRB assay relative to control; type: functional; conditions: SK-MEL-2, 48 h
IGROV-1 [15] = test: Cytotoxicity against human IGROV1 cells assessed as reduction in cell viability at 10 uM after 48 hrs by SRB assay relative to control; type: functional; conditions: IGROV-1, 48 h
SK-OV-3 [16] = test: Cytotoxicity against human SKOV3 cells assessed as reduction in cell viability at 10 uM after 48 hrs by SRB assay relative to control; type: functional; conditions: SK-OV-3, 48 h
ACHN [17] = test: Cytotoxicity against human ACHN cells assessed as reduction in cell viability at 10 uM after 48 hrs by SRB assay relative to control; type: functional
CAKI-1 [18] = test: Cytotoxicity against human Caki1 cells assessed as reduction in cell viability at 10 uM after 48 hrs by SRB assay relative to control; type: functional; conditions: CAKI-1, 48 h
HL-60(TB) [19] = test: Cytotoxicity against human HL-60(TB) cells assessed as reduction in cell viability at 10 uM after 48 hrs by SRB assay relative to control; type: functional; conditions: HL-60, 48 h

Serine/threonine-protein kinase B-raf (Homo sapiens, UniProt P15056), sequence (P15056 whole entry): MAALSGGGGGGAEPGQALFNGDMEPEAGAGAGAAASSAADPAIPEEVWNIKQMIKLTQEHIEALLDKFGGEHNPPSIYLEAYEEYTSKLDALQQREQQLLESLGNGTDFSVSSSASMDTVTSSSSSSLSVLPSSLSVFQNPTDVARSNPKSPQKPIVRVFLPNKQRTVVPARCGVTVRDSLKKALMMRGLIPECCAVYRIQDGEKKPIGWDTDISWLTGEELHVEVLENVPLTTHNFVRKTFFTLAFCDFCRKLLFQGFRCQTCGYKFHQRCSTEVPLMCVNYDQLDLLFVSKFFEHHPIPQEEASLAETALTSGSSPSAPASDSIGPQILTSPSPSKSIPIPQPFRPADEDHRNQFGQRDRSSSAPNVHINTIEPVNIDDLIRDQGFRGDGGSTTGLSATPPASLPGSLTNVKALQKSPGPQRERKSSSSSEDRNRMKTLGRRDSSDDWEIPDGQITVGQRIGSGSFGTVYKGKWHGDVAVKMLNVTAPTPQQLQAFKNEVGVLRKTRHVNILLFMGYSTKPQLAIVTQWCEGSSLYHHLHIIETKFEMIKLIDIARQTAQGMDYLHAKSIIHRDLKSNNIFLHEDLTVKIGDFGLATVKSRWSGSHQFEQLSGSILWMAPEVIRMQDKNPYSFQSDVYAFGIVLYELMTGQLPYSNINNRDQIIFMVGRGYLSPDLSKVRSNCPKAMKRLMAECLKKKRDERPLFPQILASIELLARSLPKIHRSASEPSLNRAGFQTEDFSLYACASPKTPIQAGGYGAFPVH
Serine/threonine-protein kinase B-raf (Homo sapiens), P15056 [V600E], sequence (P15056 whole entry V600E): as the sequence (P15056 whole entry) above, with V600E counted along it

## Cc1ccc(C(=O)NCCCNc2nccc(-n3ccc4cccnc43)n2)cc1
[1]
  inhibition: 61.6%
[2]
  inhibition: 50%

## O=C(NCCNc1nccc(-n2ccc3cccnc32)n1)c1c(F)cccc1F
[1]
  inhibition: -1.9%
[2]
  inhibition: 0.1%

## COc1ccc(S(=O)(=O)NCCCNc2nccc(-n3ccc4cccnc43)n2)cc1
[1]
  inhibition: 94.5%
[2]
  inhibition: 82.1%
[3]
  IC50: 0.79 µM

## O=C(NCCCNc1nccc(-n2ccc3cccnc32)n1)c1ccc(C(F)(F)F)cc1
[1]
  inhibition: 15.3%
[2]
  inhibition: 9.45%

## Cc1ccc(S(=O)(=O)NCCCNc2nccc(-n3ccc4cccnc43)n2)cc1
[1]
  inhibition: 93%
[2]
  inhibition: 83.3%
[3]
  IC50: 1 µM

## COc1ccc(S(=O)(=O)NCCNc2nccc(-n3ccc4cccnc43)n2)cc1
[1]
  inhibition: 56.7%
[2]
  inhibition: 39.2%

## O=C(Nc1ccc(Br)cc1)Nc1ccc(F)c(C(=O)c2c[nH]c3ncccc23)c1F
[1]
  inhibition: 92%
[2]
  inhibition: 80.1%

## O=C(NCCCNc1nccc(-n2ccc3cccnc32)n1)c1ccc(F)cc1
[1]
  inhibition: 67.5%
[2]
  inhibition: 58.7%

## O=S(=O)(NCCNc1nccc(-n2ccc3cccnc32)n1)c1ccccc1
[1]
  inhibition: 66.5%
[2]
  inhibition: 52.3%

## Cc1ccc(S(=O)(=O)NCCNc2nccc(-n3ccc4cccnc43)n2)cc1
[1]
  inhibition: 41.1%
[2]
  inhibition: 26.3%

## O=C(NCCCNc1nccc(-n2ccc3cccnc32)n1)c1ccccc1
[1]
  inhibition: 69.4%
[2]
  inhibition: 60.9%

## O=C(Nc1ccc(Br)cc1)Nc1ccc(F)c(C(=O)c2c[nH]c3ncc(Br)cc23)c1F
[1]
  inhibition: 92.3%
[2]
  inhibition: 72.5%
HL-60(TB) [4]
  IC50: 10.9 µM
K562 [5]
  IC50: 7.21 µM
NCI-H460
  IC50: 10.5 µM
NCI-H522
  IC50: 9.01 µM
HCT-116
  IC50: 8.71 µM
M14 [6]
  IC50: 7.92 µM
SK-MEL-2 [7]
  IC50: 6.02 µM
LOX IMVI
  IC50: 26.5 µM
Malme-3M
  IC50: 9.26 µM
IGROV-1 [8]
  IC50: 5.06 µM
SK-OV-3 [9]
  IC50: 4.52 µM
ACHN [10]
  IC50: 7.62 µM
CAKI-1 [11]
  IC50: 3.04 µM
A498
  IC50: 11.2 µM
DU-145
  IC50: 9.62 µM
MDA-MB-231
  IC50: 12.2 µM
Hs-578T
  IC50: 9.36 µM
[3]
  IC50: 0.08 µM
K562 [12]
  inhibition at 10 µM: 65%
M14 [13]
  inhibition at 10 µM: 65%
SK-MEL-2 [14]
  inhibition at 10 µM: 85%
IGROV-1 [15]
  inhibition at 10 µM: 75%
SK-OV-3 [16]
  inhibition at 10 µM: 87%
ACHN [17]
  inhibition at 10 µM: 70%
CAKI-1 [18]
  inhibition at 10 µM: 90%

## O=C(NCCNc1nccc(-n2ccc3cccnc32)n1)C1CCCCC1
[1]
  inhibition: 73.7%
[2]
  inhibition: 43.4%

## O=S(=O)(NCCNc1nccc(-n2ccc3cccnc32)n1)c1ccc(F)cc1
[1]
  inhibition: 89.5%
[2]
  inhibition: 55.9%

## O=C(NCCNc1nccc(-n2ccc3cccnc32)n1)c1ccc(Cl)cc1
[1]
  inhibition: 0.16%
[2]
  inhibition: -1.1%

## O=C(Nc1cccc(F)c1)Nc1ccc(F)c(C(=O)c2c[nH]c3ncccc23)c1F
[1]
  inhibition: 49%
[2]
  inhibition: 51.2%

## O=C(Nc1ccc(C(F)(F)F)cc1)Nc1ccc(F)c(C(=O)c2c[nH]c3ncccc23)c1F
[1]
  inhibition: 98.7%
[2]
  inhibition: 79.3%
HL-60(TB) [4]
  IC50: 8.12 µM
K562 [5]
  IC50: 25.3 µM
NCI-H460
  IC50: 26.4 µM
NCI-H522
  IC50: 29.1 µM
HCT-116
  IC50: 15.5 µM
M14 [6]
  IC50: 24.3 µM
SK-MEL-2 [7]
  IC50: 21.1 µM
LOX IMVI
  IC50: 27 µM
Malme-3M
  IC50: 12.3 µM
IGROV-1 [8]
  IC50: 9.66 µM
SK-OV-3 [9]
  IC50: 18.8 µM
ACHN [10]
  IC50: 21.3 µM
CAKI-1 [11]
  IC50: 14 µM
A498
  IC50: 32.3 µM
DU-145
  IC50: 27.6 µM
MDA-MB-231
  IC50: 9.72 µM
Hs-578T
  IC50: 21.4 µM
[3]
  IC50: 0.114 µM
HL-60(TB) [19]
  inhibition at 10 µM: 67%
K562 [12]
  inhibition at 10 µM: 83%

## Cc1ccc(C(=O)NCCNc2nccc(-n3ccc4cccnc43)n2)cc1
[1]
  inhibition: 81.8%
[2]
  inhibition: 53.8%

## COc1ccc(NC(=O)Nc2ccc(F)c(C(=O)c3c[nH]c4ncccc34)c2F)cc1
[1]
  inhibition: 81.3%
[2]
  inhibition: 69.6%

## O=S(=O)(NCCCNc1nccc(-n2ccc3cccnc32)n1)c1cccc(C(F)(F)F)c1
[1]
  inhibition: 96.1%
[2]
  inhibition: 86.3%
[3]
  IC50: 1.1 µM
